From ChEMBL document CHEMBL3124769, “Synthesis and antitumor activities of novel dipeptide derivatives derived from dehydroabietic acid” (Bioorg Med Chem Lett, 2014)
Activity calls are given as the source filed them. The rule behind the calls is not given here.

Legend:
SK-OV-3 = assay: Cytotoxicity against human SKOV3 cells after 48 hrs by MTT assay; type: functional, cell-based; conditions: SK-OV-3, 48 h
How it was run: (§1)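 Cells from the six lines were plated and left to adhere for 24 h. They were then exposed to compounds at 100 to 0.01 µM for 48 h. After that the medium was replaced with complete medium and viability was read by MTT. IC50 came from the concentration series, and each experiment was done three times.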

HeLa [1] = assay: Cytotoxicity against human HeLa cells after 48 hrs by MTT assay; type: functional, cell-based; how it was run: as §1
[2] = Cytotoxicity against human Bel7404 cells after 48 hrs by MTT assay; type: functional, cell-based; conditions: BEL-7404, 48 h; how it was run: as §1
HCT-116 = assay: Cytotoxicity against human HCT116 cells after 48 hrs by MTT assay; type: functional, cell-based; conditions: HCT-116, 48 h; how it was run: as §1
HepG2 = assay: Cytotoxicity against human HepG2 cells after 48 hrs by MTT assay; type: functional, cell-based; conditions: HepG2, 48 h; how it was run: as §1
NCI-H460 = assay: Cytotoxicity against human NCI-H460 cells after 48 hrs by MTT assay; type: functional, cell-based; conditions: NCI-H460, 48 h; how it was run: as §1
HeLa [3] = assay: Induction of apoptosis in human HeLa cells assessed as necrotic cells at 5 uM after 12 hrs using annexin V/propidium iodide staining by flow cytometry (reference value: 2.1%); type: functional
How it was run: (§2)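 HeLa cells were treated at 5 or 10 µM for 12 h, with untreated cells run alongside for 12 h. Cells were washed in cold PBS and resuspended in binding buffer. They were stained with Annexin V-FITC, then PI, for 20 min in the dark and run on a flow cytometer. Quadrants: Q2 necrotic/late apoptotic, Q3 normal, Q4 early apoptotic. Apoptosis ratio = early + late.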

HeLa [4] = assay: Induction of apoptosis in human HeLa cells assessed as release of ROS at 5 to 10 uM after 12 hrs by fluorescence microscopic analysis; type: functional, cell-based
How it was run: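 HeLa cells were given 5 or 10 µM for 12 h, with an untreated control handled the same way. Intracellular ROS was visualized by fluorescence microscopy using the probe 2,7-dichlorofluorescein diacetate.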

HeLa [5] = assay: Induction of apoptosis in human HeLa cells assessed as DNA fragmentation at 5 to 15 uM after 24 hrs by agarose gel electrophoresis analysis; type: functional, cell-based
How it was run: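 HeLa cells were exposed for 24 h at 5, 10 or 15 µM alongside untreated cells. Total cellular DNA was extracted and run on agarose gel electrophoresis to look for a nucleosome-sized ladder (~180–200 bp fragments).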

HeLa [6] = assay: Induction of apoptosis in human HeLa cells assessed as release of mitochondrial cytochrome c into cytosol at 5 to 10 uM after 12 hrs by fluorescence microscopic analysis; type: functional, cell-based
HeLa [7] = assay: Induction of apoptosis in human HeLa cells assessed as apoptotic ratio at 10 uM after 12 hrs using annexin V/propidium iodide staining by flow cytometry (reference value: 2.3%); type: functional; how it was run: as §2
HeLa [8] = assay: Induction of apoptosis in human HeLa cells assessed as apoptotic morphology at 10 uM after 12 to 24 hrs by Hoechst 33258 staining; type: functional, cell-based
How it was run: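 HeLa cells on coverslips were treated at 10 µM for 12 and 24 h, with an untreated 24 h control. They were fixed in 4% paraformaldehyde for 10 min, washed in PBS, stained with Hoechst 33258 for 5 min and washed again. Nuclei were viewed under fluorescence at 350 nm excitation and 460 nm emission.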

HeLa [9] = assay: Induction of apoptosis in human HeLa cells assessed as early apoptotic cells at 5 uM after 12 hrs using annexin V/propidium iodide staining by flow cytometry (reference value: 3.8%); type: functional; how it was run: as §2
HeLa [10] = assay: Induction of apoptosis in human HeLa cells assessed as DNA fragmentation at 10 uM after 12 to 24 hrs by TUNEL assay; type: functional, cell-based
How it was run: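 After 12 and 24 h at 10 µM, HeLa cells (untreated 24 h control) were fixed in 4% paraformaldehyde and permeabilized with 0.1% Triton X-100. Fragmented DNA 3′-ends were labeled with FITC-dUTP using a TUNEL kit. Cells were imaged by fluorescence microscopy at 488 nm excitation and 530 nm emission.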

HeLa [11] = assay: Induction of apoptosis in human HeLa cells after 12 hrs using annexin V/propidium iodide staining by flow cytometry; type: functional, cell-based; how it was run: as §2
HeLa [12] = assay: Induction of apoptosis in human HeLa cells assessed as activation of caspase 3/9 by spectrophotometry analysis; type: functional, cell-based; conditions: TDE = time-dependent effect
How it was run: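 Caspase-3 and caspase-9 activities in treated HeLa cells were measured spectrophotometrically at time points from 3 to 24 h and compared with untreated controls.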

HeLa [13] = assay: Induction of apoptosis in human HeLa cells at 10 uM after 12 to 24 hrs by acridine orange/ethidium bromide staining; type: functional, cell-based
How it was run: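 HeLa cells were seeded at 5×10⁴ cells/mL on coverslips and fed fresh medium with 10% FBS. They were treated at 10 µM for 12 and 24 h, with an untreated 24 h control. Coverslips were inverted onto AO/EB stain and examined by fluorescence microscopy. Scoring: green = live, green-yellow = early apoptotic, orange = late apoptotic/necrotic.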

HeLa [14] = assay: Induction of apoptosis in human HeLa cells assessed as apoptotic ratio at 5 uM after 12 hrs using annexin V/propidium iodide staining by flow cytometry (reference value: 2.3%); type: functional; how it was run: as §2
HeLa [15] = assay: Induction of apoptosis in human HeLa cells assessed as early apoptotic cells at 10 uM after 12 hrs using annexin V/propidium iodide staining by flow cytometry (reference value: 3.8%); type: functional; how it was run: as §2
HeLa [16] = assay: Induction of apoptosis in human HeLa cells assessed as necrotic cells at 10 uM after 12 hrs using annexin V/propidium iodide staining by flow cytometry (reference value: 2.1%); type: functional; how it was run: as §2
HeLa [17] = assay: Induction of apoptosis in human HeLa cells assessed as change in mitochondrial membrane potential at 10 uM after 12 to 24 hrs by JC-1 staining; type: functional, cell-based
How it was run: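 HeLa cells were exposed at 10 µM for 12 and 24 h, with an untreated 24 h control, then stained with JC-1. Monomers were excited at 514 nm (read 515–545 nm, green) and aggregates at 585 nm (read 570–600 nm, red). Depolarization was taken as a rise in the green/red intensity ratio.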

SMILES	IC50 (SK-OV-3)	IC50 (HeLa [1])	IC50 [2]	IC50 (HCT-116)	IC50 (HepG2)	IC50 (NCI-H460)	other results
COc1cccc(NC(=O)[C@@H](Cc2ccccc2)NC(=O)[C@]2(C)CCC[C@]3(C)c4ccc(C(C)C)cc4CC[C@@H]23)c1	30.5 µM	25.8 µM	38.5 µM	35.8 µM	29.5 µM	40.4 µM	
Cc1ccc(NC(=O)[C@@H](Cc2ccccc2)NC(=O)[C@]2(C)CCC[C@]3(C)c4ccc(C(C)C)cc4CC[C@@H]23)cc1Cl	37.8 µM	10.1 µM	41.2 µM	32.3 µM	36.9 µM	26.1 µM	
O=c1[nH]cc(F)c(=O)[nH]1 [FLUOROURACIL]		80.5 µM	26.8 µM	24.4 µM	27 µM	36 µM	
COc1ccc(NC(=O)[C@@H](Cc2ccccc2)NC(=O)[C@]2(C)CCC[C@]3(C)c4ccc(C(C)C)cc4CC[C@@H]23)cc1	23.8 µM	4.94 µM	15.3 µM	15.7 µM	12.4 µM	17.2 µM	Activity (HeLa [3]): 3.2%; Activity (HeLa [4]): Active; Activity (HeLa [5]): Active; Activity (HeLa [6]): Active; Activity (HeLa [7]): 33.7%; Activity (HeLa [8]): Active; Activity (HeLa [9]): 9.4%; Activity (HeLa [10]): Active; Activity (HeLa [11]): Dose-dependent effect; Activity (HeLa [12]): tde; Activity (HeLa [13]): Active; Activity (HeLa [14]): 12.6%; Activity (HeLa [15]): 19.2%; Activity (HeLa [16]): 14.5%; Activity (HeLa [17]): Active
CC(C)c1ccc2c(c1)CC[C@H]1[C@](C)(C(=O)N[C@H](Cc3ccccc3)C(=O)Nc3cccc([N+](=O)[O-])c3)CCC[C@]21C	20.1 µM	12.8 µM	27.1 µM	27.4 µM	25.3 µM	32.8 µM	
CC(C)c1ccc2c(c1)CC[C@H]1[C@](C)(C(=O)N[C@H](Cc3ccccc3)C(=O)Nc3cccc(Br)c3)CCC[C@]21C	38.8 µM	25.1 µM	19.9 µM	44.1 µM	22.9 µM	33.3 µM	
CC(C)c1ccc2c(c1)CC[C@H]1[C@](C)(C(=O)N[C@H](Cc3ccccc3)C(=O)Nc3cccc(Cl)c3)CCC[C@]21C	30.6 µM	13.1 µM	23.8 µM	45.9 µM	24.7 µM	26.3 µM	
CC(C)c1ccc2c(c1)CC[C@H]1[C@](C)(C(=O)N[C@H](Cc3ccccc3)C(=O)Nc3ccc(Cl)c(Cl)c3)CCC[C@]21C	33.1 µM	28.8 µM	44.7 µM	40.9 µM	20.4 µM	27 µM	
CC(C)c1ccc2c(c1)CC[C@H]1[C@](C)(C(=O)N[C@H](Cc3ccccc3)C(=O)Nc3cccc(F)c3)CCC[C@]21C	33.9 µM	13.9 µM	27.4 µM	34.8 µM	23.9 µM	26.1 µM	
CC(C)c1ccc2c(c1)CC[C@H]1[C@](C)(C(=O)N[C@H](Cc3ccccc3)C(=O)Nc3ccc(C(F)(F)F)cc3)CCC[C@]21C	36.3 µM	10.5 µM	36.1 µM	27.4 µM	21.6 µM	28.9 µM	
Cc1cccc(NC(=O)[C@@H](Cc2ccccc2)NC(=O)[C@]2(C)CCC[C@]3(C)c4ccc(C(C)C)cc4CC[C@@H]23)c1	29.8 µM	18.2 µM	34.6 µM	32.5 µM	26.9 µM	32.4 µM	
CC(C)c1ccc2c(c1)CC[C@H]1[C@](C)(C(=O)N[C@H](Cc3ccccc3)C(=O)Nc3ccc(Cl)cc3)CCC[C@]21C	26.3 µM	12.2 µM	33.6 µM	37.8 µM	26.3 µM	15.8 µM	
CC(C)c1ccc2c(c1)CC[C@H]1[C@](C)(C(=O)N[C@H](Cc3ccccc3)C(=O)Nc3ccc(Br)cc3)CCC[C@]21C	28.7 µM	15.2 µM	16.9 µM	35.3 µM	34.6 µM	28.7 µM	
CC(C)c1ccc2c(c1)CC[C@H]1[C@](C)(C(=O)N[C@H](Cc3ccccc3)C(=O)Nc3ccc(F)cc3)CCC[C@]21C	20.1 µM	10.8 µM	21 µM	27.4 µM	27.1 µM	22.8 µM	
CC(C)c1ccc2c(c1)CC[C@H]1[C@](C)(C(=O)N[C@H](Cc3ccccc3)C(=O)Nc3ccccc3)CCC[C@]21C	27.4 µM	18.9 µM	16.7 µM	30.3 µM	27.7 µM	28.2 µM	
CC(C)c1ccc2c(c1)CC[C@H]1[C@](C)(C(=O)N[C@H](Cc3ccccc3)C(=O)Nc3cc(Cl)ccc3Cl)CCC[C@]21C	21.6 µM	14.9 µM	31 µM	24.1 µM	23.4 µM	15.8 µM	
CC(C)c1ccc2c(c1)CC[C@H]1[C@](C)(C(=O)O)CCC[C@]21C [DEHYDROABIETIC ACID]	75 µM	29.4 µM	34.7 µM	35.2 µM	76.8 µM	80.5 µM	
CC(C)c1ccc2c(c1)CC[C@H]1[C@](C)(C(=O)N[C@H](Cc3ccccc3)C(=O)Nc3ccccc3Cl)CCC[C@]21C	13.5 µM	10.3 µM	15.8 µM	25.5 µM	25.3 µM	15.2 µM	
CC(C)c1ccc2c(c1)CC[C@H]1[C@](C)(C(=O)N[C@H](Cc3ccccc3)C(=O)Nc3ccc(F)c(Cl)c3)CCC[C@]21C	30.5 µM	11.1 µM	26.1 µM	39.3 µM	32.9 µM	26.8 µM	
COc1ccc(OC)c(NC(=O)[C@@H](Cc2ccccc2)NC(=O)[C@]2(C)CCC[C@]3(C)c4ccc(C(C)C)cc4CC[C@@H]23)c1	53.8 µM	19.3 µM	56.3 µM	36.8 µM	38.1 µM	27.4 µM	
Cc1ccc(NC(=O)[C@@H](Cc2ccccc2)NC(=O)[C@]2(C)CCC[C@]3(C)c4ccc(C(C)C)cc4CC[C@@H]23)cc1C	51.8 µM	14.3 µM	48.2 µM	32.1 µM	42.8 µM	37 µM	
